pEC50: −log10 of the molar value. Active and inactive are the calls of the source. The calls are words filed in the database; no cut-off is given here.
Tests used:
[1] = Plasma concentration in C57BL/6 mouse at 10 mg/kg, po administered as single dose measured at 24 hrs by HPLC-MS/MS analysis; type: ADME, organism-based
In short: (§1)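 Male C57BL/6 mice received a single 3 mg/kg iv or 10 mg/kg po dose in 5% DMSO/70% PEG400/25% water. Plasma was sampled at set times over 24 h and analysed by HPLC-MS/MS, with a quantification limit of 0.5 ng/mL. Values are mean ± SD of three mice.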

[2] = system: Chikungunya virus; assay: Antiviral activity against Chikungunya virus IMT infected in HEK 293T cells assessed as reduction in viral load measured up to 24 hrs by qRT-PCR analysis relative to control; type: functional, cell-based
[3] = system: Chikungunya virus; assay: Antiviral activity against Chikungunya virus IMT infected in HEK 293T cells assessed as reduction in viral load at 10 uM measured up to 24 hrs by qRT-PCR analysis relative to control; type: functional
[4] = Terminal half life in C57BL/6 mouse at 10 mg/kg, po; type: ADME, organism-based; conditions: in vivo, read-out: beta t1/2 (converted)
In short: (§2)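 Male C57BL/6 mice received a single 3 mg/kg iv or 10 mg/kg po dose of a solution in 5% DMSO, 70% PEG400 and 25% water. Results are terminal half-life (h), plasma clearance (mL min−1 kg−1), Vss (L/kg), Tmax (h), Cmax (ng/mL) and oral bioavailability. Values are mean ± SD of three mice.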

[5] = system: Chikungunya virus; assay: Antiviral activity against Chikungunya virus IMT infected in HEK 293T cells assessed as reduction in viral load at 5 uM measured up to 24 hrs by qRT-PCR analysis relative to control; type: functional
[6] = Oral bioavailability in C57BL/6 mouse at 10 mg/kg; type: ADME, organism-based; conditions: in vivo; in short: as §2
[7] = Plasma clearance in C57BL/6 mouse at 3 mg/kg, iv; type: ADME, organism-based; in short: as §2
[8] = system: Chikungunya virus; assay: Antiviral activity against wild type Chikungunya virus IMT infected in HEK293T cells assessed as reduction in virus infection after 24 hrs by FITC immunofluorescence-based single cell quantification high content screening assay; type: functional; conditions: HEK-293T
[9] = Half life in human liver microsomes; type: ADME, microsome
In short: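 Compounds were incubated with human liver microsomes. Half-life = ln(2)/slope, where the slope is ln(% detected) plotted against time, using the mean of at least 3 independent experiments.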

[10] = system: Chikungunya virus; assay: Antiviral activity against Chikungunya virus IMT infected in HEK 293T cells assessed as reduction in viral load measured up to 24 hrs by qRT-PCR analysis; type: functional, cell-based
[11] = Plasma concentration in C57BL/6 mouse at 3 mg/kg, iv administered as single dose measured within 1 hr post dose by HPLC-MS/MS analysis; type: ADME, organism-based; in short: as §1
[12] = system: Liver; assay: Intrinsic clearance in human liver microsomes; type: ADME, microsome
In short: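 Intrinsic clearance was measured in human liver microsome incubation and expressed in μL min−1 mg−1 microsomal protein.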

[13] = Cytotoxicity against HEK293T cells assessed as reduction in cell viability after 24 hrs by CellTiter-Glo luminescent assay; type: cell-based, HEK-293T; conditions: human
In short: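 HEK 293T cell viability was measured by CellTiter-Glo luminescence after 24 h exposure to serial dilutions. Data were normalized to untreated cells (100%) and reagent background (0%). CC50, the concentration reducing viability by 50%, came from a five-parameter asymmetric fit.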

[14] = Terminal half life in C57BL/6 mouse at 3 mg/kg, iv; type: ADME, organism-based; conditions: in vivo, read-out: beta t1/2 (converted); in short: as §2
[15] = Plasma concentration in C57BL/6 mouse at 10 mg/kg, po administered as single dose measured within 1 hr post dose by HPLC-MS/MS analysis; type: ADME, organism-based; in short: as §1
[16] = system: Chikungunya virus; assay: Antiviral activity against Chikungunya virus IMT infected in HEK 293T cells assessed as reduction in viral load at 25 uM measured up to 24 hrs by qRT-PCR analysis relative to control; type: functional
[17] = system: Chikungunya virus; assay: Antiviral activity against full length Gaussia princeps Gluc-tagged Chikungunya virus IMT infected in HEK293T cells assessed as reduction in virus infection after 24 hrs by Gaussia luciferase reporter gene assay; type: functional, cell-based; conditions: HEK-293T
[18] = Cmax in C57BL/6 mouse at 10 mg/kg, po; type: ADME, organism-based; parameters: dose 10 mg/kg, route oral; conditions: in vivo; in short: as §2
[19] = Volume of distribution in steady state in C57BL/6 mouse at 3 mg/kg, iv; type: ADME, organism-based; conditions: in vivo, read-out: Vdss; in short: as §2
[20] = Tmax in C57BL/6 mouse at 10 mg/kg, po; type: ADME, organism-based; conditions: in vivo; in short: as §2
[21] = Selectivity index, ratio of CC50 for HEK293T cells to EC50 for full length Gaussia princeps Gluc-tagged Chikungunya virus IMT; type: toxicity; conditions: human, read-out: Ratio CC50/EC50
[22] = Plasma concentration in C57BL/6 mouse at 3 mg/kg, iv administered as single dose measured at 24 hrs by HPLC-MS/MS analysis; type: ADME, organism-based; in short: as §1
[23] = system: Chikungunya virus; assay: Antiviral activity against wild type Chikungunya virus IMT infected in HEK293T cells administered during virus adsorption stage (0 hrs post infection) measured after 24 hrs post infection by FITC immunofluorescence-based single cell quantification high content screening assay; type: functional
[24] = system: Chikungunya virus; assay: Antiviral activity against full length gluc-tagged Chikungunya virus IMT infected in human BJ cells assessed as reduction in virus infection after 24 hrs by gaussia luciferase reporter gene assay; type: functional, cell-based
[25] = system: Sindbis virus; assay: Antiviral activity against Sindbis virus infected in HEK293T cells assessed as reduction in virus infection after 24 hrs by FITC-based assay; type: functional, cell-based; conditions: HEK-293T
In short: (§3)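 This was a pan-alphavirus panel against ONNV and SINV, read by immunofluorescence-based high content screen. Serial dilutions were normalized to untreated infection (100%) and noninfected cells (0%). The EC50, the concentration inhibiting 50% infectivity, came from a five-parameter asymmetric dose-response fit.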

[26] = system: Chikungunya virus; assay: Antiviral activity against wild type Chikungunya virus IMT infected in HEK293T cells at 5 uM administered 2 to 12 hrs post infection measured after 24 hrs post infection by alpha virus detection based FITC immunofluorescence-based single cell quantification high content screening assay; type: functional
[27] = system: Chikungunya virus; assay: Antiviral activity against wild type Chikungunya virus IMT infected in HEK293T cells administered 2 to 4 hrs prior to infection followed by cels incubation in absence of compound from 0 hrs post infection onwards measured after 24 hrs by measured after 24 hrs post infection by FITC immunofluorescence-based single cell quantification high content screening assay; type: functional; conditions: HEK-293T
[28] = system: Chikungunya virus; assay: Antiviral activity against wild type Chikungunya virus IMT infected in HEK293T cells administered 2 to 12 hrs post infection measured after 24 hrs post infection by FITC immunofluorescence-based single cell quantification high content screening assay; type: functional
[29] = system: Onyong-nyong virus; assay: Antiviral activity against O'nyong-nyong virus Chad infected in HEK293T cells assessed as reduction in virus infection after 24 hrs by FITC-based assay; type: functional, cell-based; conditions: HEK-293T; in short: as §3
[30] = system: Chikungunya virus; assay: Antiviral activity against full length gluc-tagged Chikungunya virus 2008 Singapore SGP11 infected in HEK293T cells assessed as reduction in virus infection after 24 hrs by gaussia luciferase reporter gene assay; type: functional, cell-based; conditions: 2008 Singapore SGP11, HEK-293T
[31] = Selectivity index, ratio of CC50 for human BJ cells to EC50 for full length Gaussia princeps Gluc-tagged Chikungunya virus IMT; type: toxicity; conditions: read-out: Ratio CC50/EC50
[32] = system: Chikungunya virus; assay: Antiviral activity against full length gluc-tagged Chikungunya virus 2013 Caribbean CNR20235 infected in HEK293T cells assessed as reduction in virus infection after 24 hrs by gaussia luciferase reporter gene assay; type: functional, cell-based; conditions: 2013 Caribbean CNR20235, HEK-293T
[33] = system: Chikungunya virus; assay: Antiviral activity against wild type Chikungunya virus IMT infected in HEK293T cells at 5 uM administered 2 to 4 hrs prior to infection followed by cels incubation in absence of compound from 0 hrs post infection onwards measured after 24 hrs by measured after 24 hrs post infection by FITC immunofluorescence-based single cell quantification high content screening assay; type: functional
[34] = system: Chikungunya virus; assay: Antiviral activity against wild type Chikungunya virus IMT infected in HEK293T cells administered 2 to 4 hrs prior to infection measured after 24 hrs post infection by FITC immunofluorescence-based single cell quantification high content screening assay; type: functional; conditions: HEK-293T
[35] = Cytotoxicity against human BJ cells assessed as reduction in cell viability after 24 hrs by CellTiter-Glo luminescent assay; type: cell-based
In short: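 BJ human fibroblast viability was measured by CellTiter-Glo luminescence after 24 h exposure to serial dilutions. Data were normalized to untreated cells (100%) and reagent background (0%). CC50 came from a five-parameter asymmetric fit.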

Row | Structure (SMILES) | concentration at 24 h [1] | Activity [2] | half-life [4] | fold change (FC) [5] | bioavailability [6] | clearance [7] | pEC50 [8] | half-life [9] | inhibition [10] | concentration at 1 h [11] | CLH [12] | CC50 at 24 h [13] | half-life [14] | concentration at 1 h [15] | pEC50 [17] | Cmax [18] | Vd [19] | Tmax [20] | selectivity ratio [21] | concentration at 24 h [22] | other results
1 | CCCNC(=O)[C@@H]1C[C@H]2CCC[C@@H](C1)[C@@H]2NC(=O)c1cc2sc(Br)nc2n1Cc1ccc(OC)cc1 | < 0.5 ng/mL | Dose-dependent effect | 83.4 min | <=5 | 39.1% | 5.68 mL/min/kg | 4.90 | 52 min | Dose-dependent effect | 17 µM | 26.7 µL/min | > 100 µM | 65.4 min | 17 µM | 5.14 | 6700 ng/mL | 0.337 L/kg | 20 min | > 14 | < 0.5 ng/mL | fold change (FC) [3]: <=5; fold change (FC) [16]: <=5
2 | CCCNC(=O)C1CCN(C(=O)c2cc3sc(-c4ccccc4)cc3n2Cc2ccc(OC)cc2)CC1 | < 0.5 ng/mL | Dose-dependent effect | 142 min | >50 | 22% | 18.6 mL/min/kg | 5.39 | 44.2 min | Dose-dependent effect | 2 µM | 31.4 µL/min | > 100 µM | 124 min | 2 µM | 5.48 | 720 ng/mL | 2.45 L/kg | 40 min | > 20 | < 0.5 ng/mL | Activity [23]: Active; pEC50 [24]: 5.29; pEC50 [25]: 5.78; Activity [26]: inactive; pEC50 [27]: 4.82 to 4.85; Activity [28]: Active; pEC50 [29]: 5.49; pEC50 [30]: 5.65; selectivity ratio [31]: > 20; pEC50 [32]: 5.66; Activity [33]: inactive; pEC50 [34]: 5.60; CC50 at 24 h [35]: > 100 µM

Source: ChEMBL document CHEMBL4007509, “Structural Optimizations of Thieno[3,2-b]pyrrole Derivatives for the Development of Metabolically Stable Inhibitors of Chikungunya Virus” (J Med Chem, 2017)
